Laboratory results from ChEMBL document CHEMBL4513216, “Probing the Open Global Health Chemical Diversity Library for Multistage-Active Starting Points for Next-Generation Antimalarials” (ACS Infect Dis, 2020).

Assay: Toxicity liver stage against HepG2, at 10uM
Assay type: cell-based
Set-up: test concentration 10 uM, cell line HepG2-A16-CD81EGFP
Settings: human, HepG2-A16-CD81EGFP cells; read-out: INHIBITION
Procedure, shortened: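 Uninfected HepG2-A16-CD81EGFP cells, 3 × 10^3 per well, 1536-well, plated on prespotted compound at 10 μM final, parasite-free screening media added to match infected plates; puromycin 10 μM positive, DMSO 0.5% negative; run in parallel with 48 h PbLuc assay at 37 °C, 5% CO2; viability by CellTiter-Glo luminescence, normalized to controls.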

Row | Structure (SMILES) | cytotoxicity at 10 µM
1 | OCC(O)CN1CCc2onc(-c3ccc(C(F)(F)F)cc3)c2C1 (configuration not stated) | -3.24%
2 | Cc1nc(N2CCN(C)CC2)ncc1C(=O)N1CC[C@](C)(O)[C@H](C)C1 | 1.88%
3 | Cc1ccc(S(=O)(=O)N2CC[C@@H]3C[C@H](NC(=O)c4n[nH]cc4Cl)[C@@H]32)cc1 | 4.31%
4 | Cc1ccc(CNCc2nnc3n2CCCC3C(F)(F)F)o1 (configuration not stated) | 19.5%
5 | O=C(NCCc1nnc2n1CCCCC2)N1CCC2(CCCC2)CC1 | -7.94%
6 | c1ccc(N(CCn2cncn2)CC2CC2)cc1 | 3.04%
7 | CCc1nc(C2CCCN2C(=O)CCCn2cncn2)no1 (configuration not stated) | -11.4%
8 | C=C(C)CN1CCC(NC(=O)Nc2ccc(F)c(C(N)=O)c2)CC1 | -6.08%
9 | O=C1NCCN1C1CCCN(Cc2coc(-c3cccs3)n2)C1 (configuration not stated) | -4.39%
10 | O=C(CN1CCN(c2ccc3nncn3n2)CC1)NC1CCCCC1 | -12.6%
11 | COC(=O)N1CCCC(C(=O)NCc2cc3cccc(OC)c3o2)C1 (configuration not stated) | -7.72%
12 | CC(C)Cc1nnc(NC(=O)NC(CCO)c2cccs2)s1 (configuration not stated) | 0.191%
13 | Cn1cccc1C(=O)N[C@H]1CN(Cc2ccoc2)[C@@H]2CCCO[C@H]12 | -88.7%
14 | CCNC(=O)N1CCc2ccc(NC(=O)NCc3ccsc3)cc21 | -11.8%
15 | CCOC1CCN(C(=O)c2c(Cl)c3ccccc3n2C)CC1 | 6.56%
16 | Cc1cc(C)nc(C2CCN(C3CCOCC3)C2)n1 (configuration not stated) | 0.469%
17 | O=C(NC1CC1)[C@H]1C[C@H]2OCC[C@H]2N(Cc2ccco2)C1 | 8.88%
18 | CCc1c(C(=O)N2CCC(CC(N)=O)CC2)cnn1C(C)(C)C | 2.2%
19 | C=C(C)Cn1cc(C(N)=O)nc1C1CC1 | 14.5%
20 | O=C(C1CNCCN1C(=O)CCc1cccnc1)N1CCOCC1 (configuration not stated) | 4.82%
21 | Cc1csc(CN(C)CCOc2ccccc2)n1 | -3.18%

Row | Structure (SMILES) | cytotoxicity at 10 µM
22 | Cc1ccc(CN2CCn3c(CN(C)C(C)C)cnc3C2)s1 | 8.33%
23 | CCN(CC)c1ccc(C2c3c(n[nH]c3C)N=C3COC(=O)C32)cc1 (configuration not stated) | 4.33%
24 | CNS(=O)(=O)Cc1ccc(CNC(=O)c2cccc(C)n2)cc1 | -3.79%
25 | CN(Cc1ccccn1)C1CC2(CCN(Cc3cccnc3)CC2)C1 | 0.925%
26 | CN(Cc1cccc2ncccc12)C(=O)CCC(F)(F)F | -3.05%
27 | CN(Cc1ccncc1)C1CC2(CCN(C(=O)c3ccnnc3)CC2)C1 | -5.45%
28 | CCN(CC1CCOC1)C(=O)c1cc(OC)c2c(c1)OCCO2 (configuration not stated) | -7.35%
29 | NC(=O)c1cn[nH]c1NC(=O)c1ccc2c(c1)OCO2 | 1.03%
30 | Cc1ncc(CNc2ccc(C(=O)NCc3ccco3)cc2C)s1 | -10.5%
31 | CCCNC(=O)CSc1nnc2[nH]c(=O)c3c(n12)CCCC3 | -83.3%
32 | CN(C)[C@H]1CN(C(=O)c2ccc3sc4c(c3c2)CCNC4=O)C[C@@H]1O | -5.38%
33 | CC(C)c1ncc2c(n1)CN(Cc1nc(-c3ccccn3)no1)CC2 | 1.59%
34 | Cc1cc(CN2CCN(C(=O)NC(C)Cn3ccnc3)CC2)no1 (configuration not stated) | -8.54%
35 | CCCc1cc(C(=O)NCCN2CCCS2(=O)=O)[nH]n1 | -7.13%
36 | CCN1CCC2(COCc3cnc(NCC4CC4)nc32)C1 (configuration not stated) | -12.9%
37 | Cc1cnc(NCC(C)(C)N2CCCCC2)nc1 | -2.69%
38 | COCC[C@]1(O)CCN(CC(=O)NCc2ccccn2)C[C@H]1C | 7.8%
39 | O=C1O[C@@H]2CN(Cc3ccccc3)C[C@@H]2N1CCCN1CCOCC1 | -1.18%
40 | NC(=O)CCn1ccc(NC(=O)C2(c3ccc(F)cc3)CCC2)n1 | -1.03%
41 | CC(NCC(=O)NCC(=O)Nc1ccc(F)cc1)c1cccs1 (configuration not stated) | 6.02%
42 | CCOCCNC(=O)c1cccnc1Sc1cc(OC)ccc1OC | 0.354%

Row | Structure (SMILES) | cytotoxicity at 10 µM
43 | O=C(Cn1cc(C2CC2)nn1)N(Cc1ccco1)Cc1cccs1 | -13.3%
44 | CC1COCCN1Cc1nc(Cc2ccccc2)no1 (configuration not stated) | 5.17%
45 | CC(C)CCN1C(=O)C2(NC(=O)c3ccccc3O2)c2ccccc21 (configuration not stated) | 4.02%
46 | CC(CCO)Nc1cccc(C(F)(F)F)n1 (configuration not stated) | -2.8%
47 | CC(C)c1nccn1-c1cccc(C2CCCN2S(=O)(=O)N(C)C)n1 (configuration not stated) | 4.26%
48 | O=C(NCc1nnc2n1CCCCC2)N(Cc1ccccn1)C1CC1 | 2.46%
49 | O=C1CSC(c2ccsc2)c2sccc2N1 (configuration not stated) | 2.19%
50 | Cc1cc(-c2cnc(NCc3cccnc3)nc2C(C)C)on1 | 19.2%
51 | CN(C)C(=O)NCC(=O)N1CCCC2(CCC(=O)N(CC3CC3)C2)C1 (configuration not stated) | -8.38%
52 | CC(C)[C@H]1COC(=O)N1Cc1nnc(-c2ccccc2)o1 | 0.537%
53 | COCCn1c(C(=O)NCC(C)C(=O)O)cc2ccccc21 (configuration not stated) | 2.64%
54 | CCCc1nnsc1C(=O)NCC1CCN(c2ccccn2)CC1 | -16.7%
55 | CN(CCO)Cc1cc(=O)n2cc(Br)ccc2n1 | -6.69%
56 | O=C(NC1CC1)[C@@H]1CCO[C@@H]2CCN(C3CCOCC3)C[C@H]21 | -9.99%
57 | O=C(NCCCn1cccn1)N1CCCC1c1ccsc1 (configuration not stated) | -7.86%
58 | COc1ccc2c(c1)OCC(CNC(=O)c1ccc(=O)n(C)c1)C2 (configuration not stated) | -11.2%
59 | Cc1nnc(SCC(=O)NCC(c2ccccc2Cl)N(C)C)s1 (configuration not stated) | 2.67%
60 | CCOCC1CCCN(C(=O)NCc2ccc(-c3ccn[nH]3)cc2)C1 (configuration not stated) | -3.25%
61 | NC(=O)C1CCN(c2ccc(C(=O)N3CCc4ccccc43)cn2)C1 (configuration not stated) | -1.29%
62 | Cc1ccnc(NCCSc2nccn2C)n1 | -42%
63 | COc1cccc(C2CCCN2C(=O)NCCCn2cccn2)c1 (configuration not stated) | 15.5%

Row | Structure (SMILES) | cytotoxicity at 10 µM
64 | Cc1noc(C)c1CN1CCC2(CCN(Cc3cccc(F)c3)CC2)C1 | -122%
65 | CCOCCN1CCN(CC(=O)N2CCCC2)CC1C (configuration not stated) | -3.82%
66 | COC(=O)c1cccn1C1CCN(C(=O)c2c(C)noc2C)CC1 | -11.4%
67 | Cc1nc(C)n(C2CCCN(C(=O)c3cccc4cn[nH]c34)C2)n1 (configuration not stated) | -8.86%
68 | CCS(=O)(=O)NC1CCCN(c2cc(C)ccc2F)C1=O (configuration not stated) | 3.07%
69 | O=C(c1ccc[nH]1)N1CCCn2cnc(COCC3CC3)c2C1 | -73.6%
70 | CCOc1cccc(CNc2cnn(CC(C)C)c2CC)c1 | 2.93%
71 | Cc1ccc2c(c1)c(C)cc(=O)n2CC(=O)O | 3.1%
72 | Cc1nc(N2CCC(O)(c3ccc(F)cc3)CC2)c2c(C)nn(C)c2n1 | -0.503%
73 | COCC(=O)N1CCc2ccc(=O)n(CC3CC3)c2CC1 | 6.7%
74 | Cc1ncsc1CN1C[C@@H]2COC[C@]2(C(=O)NCC2CC2)C1 | 5.38%
75 | O=C1CN(C(=O)C2CCCOC2)CCN1Cc1ccc(Cl)cc1 (configuration not stated) | -152%
76 | COc1ccc(-n2c(CO)nc3ccccc32)cc1CO | 1.78%
77 | O=C(c1cscn1)N1CCC2(CCN(Cc3nccs3)CC2)CC1 | -71%
78 | Cc1nn(C)cc1C(=O)N1CCCC(n2nnc3cc(F)ccc32)C1 (configuration not stated) | -11%
79 | CC(C)OCC(=O)Nc1ccc(Oc2ccc3c(c2)OCO3)nc1 | -13.1%
80 | CC(Cn1cccn1)NCc1ccc(Cl)s1 (configuration not stated) | -8.12%
81 | CN1CCN(Cc2cccnc2)C(=O)C12CCN(S(C)(=O)=O)CC2 | 0.611%
82 | Cc1nccn1-c1ccc(CN2CC3C[C@@H](O)CN3C[C@@H]2C)cc1 (some centres not stated) | 6.26%
